# From ChEMBL document CHEMBL5724801, “EUbOPEN Chemogenomics Library - Multiplex” (2024)
# Where “and” joins values, the source holds several entries; their conditions need not be identical. Identical values can stand only once.
# Test system: Fibroblast
# Test: Multiplex assay against human fibroblast
# Assay type: toxicity, cell-based
# Settings: 12 h, 1 µM, compound concentration 1 uM
# Procedure, shortened: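 Per cents of healthy-nucleus cells form the tubulin, mitochondrial-mass and membrane-permeability phenotype values. Live cells were stained at seeding with Hoechst33342, BioTracker Green Microtubule Cytoskeleton Dye, MitoTracker Red and Annexin V Alexa Fluor 680. After compound addition they were imaged on a CQ1 microscope at 37°C and 5% CO2, and CellPathfinder machine-learning gating split them into Hoechst high-intensity objects or normal cells, normal cells into healthy, pyknosed or fragmented nuclei, and pyknosed cells into mitotic or apoptotic.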
Structure (SMILES),Population Apoptotic (%),Population Fragmented Nuclei (%),Population Healthy Nuclei (%),Population Hoechst High Intensity Objects (%),Population Mitochondria Different-Phenotype (%),Population Mitotic Cells (%),Population Normal (%),Population Pyknosed Nuclei (%),Population Tubulin-Different-Phenotype (%),Total Cell Count
CCN1CCN(Cc2ccc(Nc3ncc(F)c(-c4cc(F)c5nc(C)n(C(C)C)c5c4)n3)nc2)CC1.CS(=O)(=O)O,17.78% and 12.5%,19.76% and 8.1%,53.29% and 72.47%,0%,15.73% and 16.2%,82.22% and 87.5%,100%,26.95% and 19.43%,38.2% and 41.9%,167 and 247
CC(C)c1noc(N2CCC(COc3ccc(-c4ccc(S(C)(=O)=O)cc4)nc3)CC2)n1 [GSK-1292263],38% and 29%,14% and 18%,74% and 50%,2% and 6%,1% and 5%,61% and 70%,97% and 93%,11% and 31%,21% and 41%,189 and 149

# Same assay, conditions: 12 h, 1 µM, compound concentration 1 uM
row,Structure (SMILES),Population Membrane Permeable-Phenotype (%)
1,CC(C)c1noc(N2CCC(COc3ccc(-c4ccc(S(C)(=O)=O)cc4)nc3)CC2)n1 [GSK-1292263],0% and 4%

# Same assay, conditions: 12 h, 10 µM, compound concentration 10 uM
Structure (SMILES),Population Apoptotic (%),Population Fragmented Nuclei (%),Population Healthy Nuclei (%),Population Hoechst High Intensity Objects (%),Population Mitochondria Different-Phenotype (%),Population Mitotic Cells (%),Population Normal (%),Population Pyknosed Nuclei (%),Population Tubulin-Different-Phenotype (%),Total Cell Count
CCN1CCN(Cc2ccc(Nc3ncc(F)c(-c4cc(F)c5nc(C)n(C(C)C)c5c4)n3)nc2)CC1.CS(=O)(=O)O,22.89% and 30%,14.07% and 8.33%,54.37% and 75%,0%,15.38% and 7.78%,77.11% and 70%,100%,31.56% and 16.67%,68.53% and 62.59%,263 and 360
CC(C)c1noc(N2CCC(COc3ccc(-c4ccc(S(C)(=O)=O)cc4)nc3)CC2)n1 [GSK-1292263],39% and 35%,–,65% and 45%,3% and 2%,5% and 10%,60% and 64%,96% and 97%,26% and 27%,39% and 61%,162 and 145

# Same assay, conditions: 12 h, 10 µM, compound concentration 10 uM
row,Structure (SMILES),Population Membrane Permeable-Phenotype (%)
1,CC(C)c1noc(N2CCC(COc3ccc(-c4ccc(S(C)(=O)=O)cc4)nc3)CC2)n1 [GSK-1292263],1% and 6%

# Same assay, conditions: 24 h, 1 µM, compound concentration 1 uM
Structure (SMILES),Population Apoptotic (%),Population Fragmented Nuclei (%),Population Healthy Nuclei (%),Population Hoechst High Intensity Objects (%),Population Mitotic Cells (%),Population Normal (%),Population Pyknosed Nuclei (%),Population Tubulin-Different-Phenotype (%),Total Cell Count,Population Membrane Permeable-Phenotype (%)
CCN1CCN(Cc2ccc(Nc3ncc(F)c(-c4cc(F)c5nc(C)n(C(C)C)c5c4)n3)nc2)CC1.CS(=O)(=O)O,25%,16.76% and 6.88%,56.76%,0%,89.8% and 75%,100%,26.49% and 11.59%,43.81% and 37.78%,185 and 276,–
CC(C)c1noc(N2CCC(COc3ccc(-c4ccc(S(C)(=O)=O)cc4)nc3)CC2)n1 [GSK-1292263],50% and 44%,9% and 20%,78% and 53%,3% and 7%,50% and 55%,96% and 92%,11% and 25%,17% and 41%,182 and 142,1% and 4%

# Same assay, conditions: 24 h, 1 µM, compound concentration 1 uM
row,Structure (SMILES),Population Mitochondria Different-Phenotype (%)
1,CC(C)c1noc(N2CCC(COc3ccc(-c4ccc(S(C)(=O)=O)cc4)nc3)CC2)n1 [GSK-1292263],0% and 2%

# Same assay, conditions: 24 h, 10 µM, compound concentration 10 uM
Structure (SMILES),Population Apoptotic (%),Population Fragmented Nuclei (%),Population Healthy Nuclei (%),Population Hoechst High Intensity Objects (%),Population Mitochondria Different-Phenotype (%),Population Mitotic Cells (%),Population Normal (%),Population Pyknosed Nuclei (%),Population Tubulin-Different-Phenotype (%),Total Cell Count
CCN1CCN(Cc2ccc(Nc3ncc(F)c(-c4cc(F)c5nc(C)n(C(C)C)c5c4)n3)nc2)CC1.CS(=O)(=O)O,27.71% and 21.01%,11.19% and 3.61%,58.84% and 63.13%,0%,23.31% and 9.92%,72.29% and 78.99%,100%,29.96% and 33.25%,62.58% and 53.05%,277 and 415
CC(C)c1noc(N2CCC(COc3ccc(-c4ccc(S(C)(=O)=O)cc4)nc3)CC2)n1 [GSK-1292263],52% and 46%,12% and 21%,67% and 55%,2% and 3%,5% and 10%,47% and 53%,97% and 96%,20% and 23%,50% and 56%,168 and 123

# Same assay, conditions: 24 h, 10 µM, compound concentration 10 uM
row,Structure (SMILES),Population Membrane Permeable-Phenotype (%)
1,CC(C)c1noc(N2CCC(COc3ccc(-c4ccc(S(C)(=O)=O)cc4)nc3)CC2)n1 [GSK-1292263],1% and 10%

# Same assay, conditions: 48 h, 1 µM, compound concentration 1 uM
Structure (SMILES),Population Apoptotic (%),Population Fragmented Nuclei (%),Population Healthy Nuclei (%),Population Hoechst High Intensity Objects (%),Population Mitotic Cells (%),Population Normal (%),Population Pyknosed Nuclei (%),Population Tubulin-Different-Phenotype (%),Total Cell Count,Population Membrane Permeable-Phenotype (%)
CCN1CCN(Cc2ccc(Nc3ncc(F)c(-c4cc(F)c5nc(C)n(C(C)C)c5c4)n3)nc2)CC1.CS(=O)(=O)O,23.08% and 25%,17.96% and 9.26%,75.73% and 86.3%,0%,76.92% and 75%,100%,6.31% and 4.44%,44.23% and 44.64%,206 and 270,–
CC(C)c1noc(N2CCC(COc3ccc(-c4ccc(S(C)(=O)=O)cc4)nc3)CC2)n1 [GSK-1292263],66% and 54%,19% and 27%,74% and 47%,3% and 8%,33% and 45%,96% and 91%,–,22% and 55%,193 and 156,0% and 13%

# Same assay, conditions: 48 h, 1 µM, compound concentration 1 uM
row,Structure (SMILES),Population Mitochondria Different-Phenotype (%)
1,CC(C)c1noc(N2CCC(COc3ccc(-c4ccc(S(C)(=O)=O)cc4)nc3)CC2)n1 [GSK-1292263],1% and 4%

# Same assay, conditions: 48 h, 10 µM, compound concentration 10 uM
Structure (SMILES),Population Apoptotic (%),Population Fragmented Nuclei (%),Population Healthy Nuclei (%),Population Hoechst High Intensity Objects (%),Population Mitotic Cells (%),Population Normal (%),Population Pyknosed Nuclei (%),Population Tubulin-Different-Phenotype (%),Total Cell Count,Population Membrane Permeable-Phenotype (%)
CCN1CCN(Cc2ccc(Nc3ncc(F)c(-c4cc(F)c5nc(C)n(C(C)C)c5c4)n3)nc2)CC1.CS(=O)(=O)O,38.62% and 20.77%,5.28% and 6.72%,58.29% and 65.97%,0%,61.38% and 79.23%,100%,36.43% and 27.31%,43.97% and 47.74%,398 and 670,–
CC(C)c1noc(N2CCC(COc3ccc(-c4ccc(S(C)(=O)=O)cc4)nc3)CC2)n1 [GSK-1292263],63% and 50%,13% and 31%,65% and 51%,2% and 0%,36% and 50%,97% and 100%,20% and 17%,48% and 76%,164 and 125,0% and 9%

# Same assay, conditions: 48 h, 10 µM, compound concentration 10 uM
row,Structure (SMILES),Population Mitochondria Different-Phenotype (%)
1,CC(C)c1noc(N2CCC(COc3ccc(-c4ccc(S(C)(=O)=O)cc4)nc3)CC2)n1 [GSK-1292263],8% and 14%
